Measured values published in ChEMBL document CHEMBL1122240, “Inhibition by carboxamides and sulfoxides of liver alcohol dehydrogenase and ethanol metabolism” (J Med Chem, 1983).

Tests used:
Alcohol dehydrogenase = Alcohol dehydrogenase (Equus caballus, UniProt P00327+P00328); assay: In vitro inhibition against horse liver alcohol dehydrogenase
[1] = In vivo inhibition of ethanol metabolism following 1 mMol/Kg i.p.; settings: ip
[2] = target: T1, Alcohol dehydrogenase (Equus caballus) (UniProt P00327+P00328); assay: Intercept inhibition constant was determined against horse liver alcohol dehydrogenase in presence of acetaldehyde
Procedure, shortened: (§1)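 Purified horse liver enzyme, reverse reaction. Freshly distilled acetaldehyde was varied (1–5 mM; 0.4–2.0 mM in some runs) with 0.1 mM NADH and at least three inhibitor levels. Initial velocities were read as A340 change, 32 points per experiment, and inhibition constants were obtained from double-reciprocal fits.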

[3] = target: T1, Alcohol dehydrogenase (Equus caballus); assay: Intercept inhibition constant was determined against horse liver alcohol dehydrogenase in presence of ethanol
Procedure, shortened: (§2)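 Purified horse liver enzyme with ethanol varied as substrate and NAD+ as coenzyme. At least three inhibitor concentrations were tested (e.g. 0–0.2 mM). Initial velocities were followed at 340 nm, 32 points in one experiment. Intercept and slope constants were derived from double-reciprocal plots fitted to uncompetitive or noncompetitive equations.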

[4] = target: T1, Alcohol dehydrogenase (Equus caballus); assay: Slope inhibition constant was determined against horse liver alcohol dehydrogenase in presence of acetaldehyde; procedure, shortened: as §1
[5] = Michaelis-Menten's constant was determined in vivo against rat liver alcohol dehydrogenase in presence of ethanol; type: organism-based
Procedure, shortened: (§3)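 Fed male Sprague-Dawley rats (175–280 g) received inhibitor ip (0.1 M sulfoxide or ≤0.46 M amide in saline) at 0–1.0 mmol/kg. Ten minutes later ethanol (3.26 M) was given ip at 7.69, 10.9 or 19.6 mmol/kg. Tail blood was sampled over time and ethanol measured by GC against a tert-butyl alcohol internal standard. Rate was derived by Widmark's method.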

[6] = Intercept inhibition constant was determined in vitro against purified rat liver alcohol dehydrogenase in presence of ethanol
Procedure, shortened: (§4)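 Rat liver enzyme partially purified by (NH4)2SO4 fractionation, DEAE-cellulose and Sephadex G-100. Assays ran in 83 mM potassium phosphate pH 7.3 with 40 mM KCl (μ 0.25) at 37.8 °C, with 0.5 mM NAD+, ethanol at 0.4–2 mM and inhibitor at 0–0.6 mM. Initial rates were read at 340 nm, 32 points per experiment.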

[7] = Intercept inhibition constant was determined in vivo against rat liver alcohol dehydrogenase in presence of ethanol; type: organism-based; procedure, shortened: as §3
[8] = Michaelis-Menten's constant was determined in vitro against purified rat liver alcohol dehydrogenase in presence of ethanol; procedure, shortened: as §4
[9] = target: T1, Alcohol dehydrogenase (Equus caballus); assay: Slope inhibition constant was determined against horse liver alcohol dehydrogenase in presence of ethanol; procedure, shortened: as §2
[10] = Slope inhibition constant was determined against purified rat liver alcohol dehydrogenase in presence of ethanol; procedure, shortened: as §4
[11] = In vivo inhibition of ethanol metabolism following 1 mMol/Kg i.p.
CC(C)CC(N)=O [12] = assay: (§5) Michaelis-Menten's constant was determined against horse liver alcohol dehydrogenase in presence of ethanol; settings: Equus caballus; procedure, shortened: as §2
[O-][S+]1CCCC1 [13] = as §5; settings: Equus caballus; procedure, shortened: as §2
CC(C)CC(N)=O [14] = assay: (§6) Michaelis-Menten's constant was determined against horse liver alcohol dehydrogenase in presence of acetaldehyde; settings: Equus caballus; procedure, shortened: as §1
[O-][S+]1CCCC1 [15] = as §6; settings: Equus caballus; procedure, shortened: as §1

Chain of Alcohol dehydrogenase (Equus caballus) (from UniProt P00327+P00328) (P00328 whole entry, looked up): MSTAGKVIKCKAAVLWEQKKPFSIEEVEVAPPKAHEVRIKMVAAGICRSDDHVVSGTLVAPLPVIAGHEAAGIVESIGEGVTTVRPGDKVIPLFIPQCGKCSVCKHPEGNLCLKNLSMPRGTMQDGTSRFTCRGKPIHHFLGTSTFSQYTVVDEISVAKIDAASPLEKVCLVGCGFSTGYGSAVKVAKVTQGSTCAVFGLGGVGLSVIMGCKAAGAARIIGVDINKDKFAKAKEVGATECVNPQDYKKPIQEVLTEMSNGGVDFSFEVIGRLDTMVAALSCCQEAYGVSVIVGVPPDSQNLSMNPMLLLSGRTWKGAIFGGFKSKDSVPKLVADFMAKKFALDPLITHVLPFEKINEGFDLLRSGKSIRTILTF
Chain of Alcohol dehydrogenase (Equus caballus) (from UniProt P00327+P00328) (P00327 whole entry, looked up): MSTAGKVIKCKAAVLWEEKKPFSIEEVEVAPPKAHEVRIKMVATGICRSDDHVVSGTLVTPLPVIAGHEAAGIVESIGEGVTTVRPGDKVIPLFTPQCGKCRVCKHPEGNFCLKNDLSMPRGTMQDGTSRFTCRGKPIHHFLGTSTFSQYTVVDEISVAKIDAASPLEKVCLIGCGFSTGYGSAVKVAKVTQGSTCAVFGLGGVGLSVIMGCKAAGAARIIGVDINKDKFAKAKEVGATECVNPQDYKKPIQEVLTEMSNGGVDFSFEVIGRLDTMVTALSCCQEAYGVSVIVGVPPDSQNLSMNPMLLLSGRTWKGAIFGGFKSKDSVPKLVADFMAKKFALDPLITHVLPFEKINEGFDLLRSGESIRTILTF

Row | Compound | Ki (Alcohol dehydrogenase) | inhibition in vivo at 1000 µmol/kg [1] | further results
1 | C=C[S+]([O-])c1ccccc1 (stereo unspecified) | 0.5 mM |  | 
2 | NC(=O)CSCC(N)=O | 36 mM | 7% | 
3 | CC(C)C[S+](C)[O-] (stereo unspecified) | 0.34 mM | 14% | 
4 | NC(=O)CCCO | 6.8 mM | 5% | 
5 | CC[S+](C)[O-] (stereo unspecified) | 0.5 mM | 16% | 
6 | CC(C)C(=O)NN | 2.9 mM |  | 
7 | NC(=O)C(F)(F)C(F)(F)C(F)(F)F [HEPTAFLUOROBUTYRAMIDE] | 2 mM |  | 
8 | NC(=O)CCCCO | 4.4 mM | 9% | 
9 | C[S+]([O-])Cc1ccccc1 (stereo unspecified) | 5 mM | 13% | 
10 | CC(C)C(N)=O [ISOBUTYRAMIDE] | 0.22 mM | 36% | 
11 | NC(=O)C(O)CCO (stereo unspecified) | 5.8 mM |  | 
12 | NC(N)=S [THIOUREA] | 42 mM |  | 
13 | CC(C)CC[S+](C)[O-] (stereo unspecified) | 0.43 mM | 19% | 
14 | [O-][S+]1CCOCC1 | 10.6 mM |  | 
15 | CCCCCCCCCCCCCC[S+](C)[O-] (stereo unspecified) | 0.01 mM | 15% | 
16 | CC(C)(Br)C(N)=O |  | 5% | 
17 | [O-][S+]1CCCCC1 | 0.48 mM | 21% | 
18 | NNC(N)=S [THIOSEMICARBAZIDE] | 1.9 mM |  | 

Row | Compound | Ki (Alcohol dehydrogenase) | inhibition in vivo at 1000 µmol/kg [1] | further results
19 | CCCCCC[S+](C)[O-] (stereo unspecified) | 0.047 mM | 67% | 
20 | [O-][S+]1CCNCC1 | 120 mM |  | 
21 | NC(=O)CCCl | 5.3 mM | 15% | 
22 | NC(=O)CCO | 8.5 mM | 15% | 
23 | NC(=O)CCCCCO | 1.5 mM | 24% | 
24 | COCC(N)=O [METHOXYACETAMIDE] | 0.6 mM | 18% | 
25 | CC(C)(C)CC(N)=O | 0.15 mM | 71% | 
26 | CC[S+]([O-])c1ccccc1 (stereo unspecified) | 12.5 mM |  | 
27 | [O-][S+]1CCCC1 | 0.019 mM |  | Kii [2]: 71 µM; Kii [3]: 19 µM; Kis [4]: 11 µM; Km [5]: 2000 µM/kg; Kii [6]: 200 µM; Kii [7]: 340 µM/kg; Km [8]: 350 µM; Kis [9]: 130 µM; Kis [10]: 230 µM; inhibition [11]: 63%
28 | Alcohol dehydrogenase (Equus caballus) (from UniProt P00327+P00328) |  |  | Km (CC(C)CC(N)=O [12]): 900 µM; Km ([O-][S+]1CCCC1 [13]): 620 µM; Km (CC(C)CC(N)=O [14]): 150 µM; Km ([O-][S+]1CCCC1 [15]): 230 µM
29 | CC[S+]([O-])CC | 1.1 mM |  | 
30 | C[S+]([O-])c1ccccc1 (stereo unspecified) [METHYLPHENYLSULFOXIDE] | 0.2 mM | 19% | 
31 | O=C1CC[S+]([O-])CC1 | 9.7 mM |  | 
32 | O=C1CCCCN1 | 13 mM |  | 
33 | NC(=O)C1CC1 [CYCLOPROPANECARBOXYLIC ACID AMIDE] | 0.79 mM | 29% | 
34 | CCCCCCCCC(N)=O [NONANOAMIDE] |  | 15% | 
35 | [O-][S+]1CCC1 | 0.15 mM | 25% | 
36 | CC(C)CC(N)=O [ISOVALERAMIDE] | 0.02 mM | 78% | Kii [2]: 460 µM; Kii [3]: 20 µM; Kis [4]: 11 µM; Km [5]: 1500 µM/kg; Kii [6]: 20 µM; Kii [7]: 180 µM/kg; Kis [9]: 160 µM
